Measured values as given in paper PMC13435124 (The FASEB Journal, 2026).
Entries after “also recorded” stand apart in the source; their conditions may differ. Read-outs that look alike come from different tables or passages of the source. Marks after values point to notes of the source that are not given here.

Key:
Nrf2 in N2a-APPswe cells = assay: Nrf2 activation, Nrf2 Transcription Factor Assay Kit; type: cell-based, mouse; settings: 250 μM
In short: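 N2a-APPswe cells exposed to test compound at 250 μM for 2, 4 and 6 h. Nrf2 activation determined with a commercial kit.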

N2a-APPswe cells [1] = assay: Nrf2-dependent gene expression; type: cell-based, mouse
[2] = system: Aβ40 and Aβ42 peptide levels in N2a-APPswe cells; assay: Aβ40 and Aβ42 peptide levels in N2a cell supernatants; type: cell-based, mouse; settings: 250 μM, 24 h
In short: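 N2a-wt and N2a-APPswe cells left untreated or exposed to test compound at 250 μM for 24 h. Aβ40 and Aβ42 peptides quantified by ELISA.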

WT and APP/PS1 male mice = assay: Hippocampal gene expression, real-time RT-PCR; type: in vivo, mouse
In short: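 Hippocampi of 11-month-old WT and APP/PS1 males after 1 month of intranasal PBS or test compound at 100 mg/kg. hAPP, Bace1, Il-1β, Iba1, Trem2, Hmox1, Ppargc1α and Bdnf mRNA measured by real-time RT-PCR.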

[3] = system: HMOX1 in N2a-APPswe cells; assay: HMOX1 protein levels, western blot; type: cell-based, mouse; settings: 250 μM, 24 h, vs control
In short: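 N2a-APPswe cells treated 24 h with test compound at 250 μM. HMOX1 detected by western blot after milk blocking 1 h RT; anti-HMOX1 1:1000 in 5% BSA/TBS-T overnight at 4°C, then HRP secondary 1 h RT.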

[4] = Pharmacokinetics after intranasal administration; type: in vivo, mouse; settings: for Kp: B6C3F1, mouse, inhaled or intranasal, 100 mg/kg; for AUC t / AUCinf: WT mice
In short: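 WT B6C3F1 mice (25–30 g), acclimatised ≥7 days with food and water ad libitum, given test compound intranasally at 100 mg/kg. Plasma, brain and lung sampled at 5, 15, 30, 60, 120 and 180 min; n = 4. AUCt and AUCinf derived from concentration–time profiles.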

APP/PS1 female mice [5] = assay: Demographic and metabolic parameters of 6-month-old females; type: in vivo, mouse; settings: 6-month-old APP/PS1 females, 50 mg/kg, 1 month
In short: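 WT and APP/PS1 females given PBS vehicle or test compound at 50 mg/kg (APP/PS1 only) intranasally for 1 month. Recorded body weight, adipose tissue weight, fasting glucose and triglycerides. Mean ± SEM of five to six animals.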

[6] = system: BV-2 cells exposed to LPS; assay: Nos2 and Il-1β mRNA in LPS-stimulated microglia, real-time RT-PCR; type: cell-based, mouse; settings: BV-2, 250 μM, LPS 50 ng/mL, 18 h
In short: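 BV-2 cells given test compound at 250 μM, LPS 50 ng/mL added 30 min later, incubated 18 h. Nos2 and Il-1β mRNA measured by real-time RT-PCR. Mean ± SEM of four independent experiments, relative to untreated control.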

[7] = system: AKT/GSK3β signaling in N2a-APPswe cells; assay: AKT and GSK3β phosphorylation, western blot; type: cell-based, mouse; settings: 250 μM, 30 min
In short: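 Murine N2a-APPswe cells exposed to test compound at 250 μM for 5, 15 or 30 min; basal pAKT in untreated N2a-wt and N2a-APPswe read at 30 min. Protein by BCA; lysates denatured 5 min at 95°C. Membranes blocked 1 h RT in 5% BSA for phospho-proteins, primaries 1:1000 overnight at 4°C, HRP secondaries 1 h RT.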

[8] = cited from earlier work; for dose-normalized AUC t in plasma: oral
APP/PS1 male mice [9] = assay: Aβ40 and Aβ42 levels in cortex, hippocampus and plasma; type: in vivo, mouse; settings: 11-month-old APP/PS1 males, 100 mg/kg, 1 month
In short: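 APP/PS1 and WT littermate males aged 10 months, randomised to groups of n = 5. PBS vehicle or test compound at 100 mg/kg given intranasally for 1 month. At 11 months, Aβ40 and Aβ42 measured in cortex, hippocampus and plasma; plasma Aβ42/Aβ40 ratio derived. Mean ± SEM of five animals.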

[10] = source not given; cited from earlier work
APP/PS1 female mice [11] = assay: Brain protein levels of 6-month-old females, western blot; type: in vivo, mouse; settings: 50 mg/kg, 1 month
In short: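 Females received PBS or test compound at 50 mg/kg (APP/PS1 only) intranasally for 1 month. Brain hAPP, BACE1, iNOS, pro-IL-1β, HMOX1 and p44/42 MAPK assessed by western blot, with milk or BSA (phospho) blocking 1 h RT. Mean ± SEM of five animals; one-way ANOVA with Dunnett's or Tukey's test, p < 0.05.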

APP/PS1 male mice [12] = assay: Y-maze test; type: in vivo, mouse; settings: 100 mg/kg, 1 month
In short: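 Behavioural testing in 10-month-old APP/PS1 and WT littermate males, randomised n = 5 per group. Intranasal PBS or test compound at 100 mg/kg for 1 month. Distance travelled also recorded.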

N2a-APPswe cells [13] = assay: Nrf2 silencing; type: cell-based, mouse
BV-2 cells = assay: Nrf2 silencing; type: cell-based, mouse; settings: BV-2, Iso + LPS
[14] = N2a-APPswe, 1, 3 and 6 h (Figure S2)
[15] = APP/PS1 + Iso vs APP/PS1, 100 mg/kg, 1 month
[16] = APP/PS1 males, 100 mg/kg, 1 month
[17] = WT and APP/PS1 males, 100 mg/kg, 1 month, not significant
[18] = APP/PS1 males, not statistically significant

## CC=Cc1ccc(O)c(OC)c1 [Iso, 2‐methoxy‐4‐(prop‐1‐en‐1‐yl) phenol]
Nrf2 in N2a-APPswe cells
  Nrf2 activation (ELISA kit): increased Nrf2 activation
N2a-APPswe cells [1]; N2a-APPswe, 250 μM, 3 h and 6 h
  Hmox1 gene expression (reduced in N2a-APPswe): significantly reverted
N2a-APPswe cells [1]; [14]
  Nqo1 gene expression: induced
  Sod1 gene expression: induced
[2]
  Aβ42 peptide levels: no effect was observed
[2]; vs untreated cells
  Aβ40 levels: significantly decreased
WT and APP/PS1 male mice; [15]
  decrease in Bdnf gene of APP/PS1 mice: reversed
  reduction in Ppargc1α mRNA levels of APP/PS1 mice: reversed
WT and APP/PS1 male mice; [16]
  Iba1 expression in hippocampus: increased
  h-APP gene expression in hippocampus: not affected
  increase in Trem2 gene expression (trend): 1.6 fold
WT and APP/PS1 male mice; Iso-treated 11-month-old animals, 100 mg/kg, not significant
  reduction of Bace1 mRNA levels: ~ 4 fold
WT and APP/PS1 male mice; [17]
  Bace1 mRNA levels in hippocampus: clear tendency toward a reduction
  Il1β mRNA levels in hippocampus: clear tendency toward a reduction; also recorded: markedly reduced
WT and APP/PS1 male mice; WT males, 100 mg/kg, 1 month
  Trem2 mRNA levels in hippocampus: decreased
WT and APP/PS1 male mice; both WT and APP/PS1 males, 100 mg/kg, 1 month
  Hmox1 expression in hippocampus: increased
[3]
  HMOX1 protein levels: significant increase
[4]; brain and plasma
  Kp: 0.23
[4]; lung and plasma
  Kp: 6.73
[4]; brain, intranasal 100 mg/kg
  AUC t: 140.87 ^c μg.min/g
  AUCinf: 142.15 ^c μg.min/g
[4]; intranasal 100 mg/kg, mice
  dose-normalized AUC t in plasma: 5.99 µg·min/mL/kg
  dose-normalized AUCinf in plasma: 6.04 µg·min/mL/kg
[4]; lung, intranasal 100 mg/kg
  AUC t: 4030.85 ^c μg.min/g
  AUCinf: 4091.75 ^c μg.min/g
APP/PS1 female mice [5]
  adipose tissue weight: did not reduce
[6]
  LPS-induced Il-1β gene expression: reduced
  LPS-induced Nos2 gene expression: reduced
[7]
  AKT phosphorylated levels: AKT activation
  GSK3β phosphorylated (Ser9) levels: GSK3β inactivation
[8]; after intravenous dosing
  alpha half-life distribution time: 7 to 10 min
  steady-state apparent volume of distribution: 11 to 25.2 L/kg
[8]; intravenous 35 mg/kg, mice
  dose-normalized AUCinf in plasma: 6.76 µg·min/mL/kg
[8]; first listed of doses 35, 70 and 140 mg/kg, mice
  dose-normalized AUC t in plasma: 1.91 µg·min/mL/kg
[8]; second listed of doses 35, 70 and 140 mg/kg, mice
  dose-normalized AUC t in plasma: 1.68 µg·min/mL/kg
[8]; third listed of doses 35, 70 and 140 mg/kg, mice
  dose-normalized AUC t in plasma: 1.45 µg·min/mL/kg
APP/PS1 male mice [9]
  cortex Aβ40 levels: no alterations observed
  cortex Aβ42 levels: no alterations observed
  hippocampus Aβ40 levels: no alterations observed
  hippocampus Aβ42 levels: no alterations observed
  plasma Aβ40 levels: decreased
  plasma Aβ42 levels: decreased
APP/PS1 male mice [9]; not significant
  plasma Aβ42/Aβ40 ratio: partial increase
[10]
  octanol-water partition coefficient (logP): 3.04
APP/PS1 female mice [11]; 6-month-old APP/PS1 females
  decrease in brain p44/42 MAPK phosphorylated levels: reverted
APP/PS1 female mice [11]; 6-month-old APP/PS1 mice, p = 0.068
  increase in brain HMOX1 protein levels: 1.5 fold
APP/PS1 female mice [11]; 6-month-old mice
  brain APP protein levels: not altered
APP/PS1 male mice [12]; [18]
  Y-maze entries in the novel arm: reversed this trend
  Y-maze time spent in the novel arm: reversed this trend
APP/PS1 male mice [12]; males
  Y-maze distance traveled: not affected
N2a-APPswe cells [13]; not transfected N2a-APPswe, silencing experiment set, 24 h
  Aβ40 peptide levels: significantly decreased
N2a-APPswe cells [13]; siNrf2 + Iso, N2a-APPswe, 36 h after transfection
  Aβ40 levels in Nrf2-silenced cells: further decreased
BV-2 cells
  Iso-induced NO decrease in siGAPDH- or siNeg-transfected cells: not affected
  Iso-induced NO decrease in siNrf2-transfected cells: reversed
